According to ChEMBL document CHEMBL4382237, “Design, Synthesis, and Biological Evaluation of 2-Nitroimidazopyrazin-one/-es with Antitubercular and Antiparasitic Activity” (J Med Chem, 2018):
≈ marks a conversion by molar mass, not a printed value.

Legend:
[1] = system: Entamoeba histolytica; assay: Antiparasitic activity against Entamoeba histolytica HM-1:IMSS trophozoites after 24 to 48 hrs by CellTiter-Glo luminescent cell viability assay; type: functional, organism-based
Summary of the method: (§1)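 Axenic trophozoites were kept in TYI-S-33 with penicillin (100 U/mL) and streptomycin (100 µg/mL) and harvested in log phase. 5000 parasites per well were exposed to a final 8-point two-fold series of 0.39–50 µM, from 10 mM DMSO stocks. Plates were incubated 24–48 h at 37 °C under anaerobic conditions. ATP luminescence viability was read in triplicate. Percent inhibition is given at the highest concentration tested.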

[2] = system: Klebsiella pneumoniae; assay: Antibacterial activity against Klebsiella pneumoniae 700603 by broth microdilution assay; type: functional
Summary of the method: (§2)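 Broth microdilution run essentially per an earlier report. MIC taken as the lowest concentration with no visible growth. Replicates typically agreed within one 2-fold dilution. The median MIC is reported, with a range where the median fell between two tested concentrations.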

[3] = Metabolic stability in human plasma assessed as parent compound remaining at 3 uM after 2 hrs by LC-MS/MS analysis
[4] = Protein binding in human plasma at 5 uM after 30 mins by LC-MS/MS analysis based ultrafiltration method; settings: 0.5 h
[5] = system: HEK293; assay: Cytotoxicity against HEK293 cells after 24 hrs by resazurin dye-based fluorescence assay; type: cell-based; settings: human, hek293, 24 h
Summary of the method: (§3)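 HEK293 (3000/well) and HepG2 (5000/well) were grown 24 h in DMEM with 10% FBS at 37 °C, 5% CO2. Cells were then exposed 24 h to a dilution series up to 100 µM (0.5% DMSO). 5 µM resazurin was added for 2 h, read at ex 560/em 590. 1% Triton X-100 served as lysis control. CC50 was derived from the curves.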

[6] = system: Cryptococcus neoformans; assay: Antifungal activity against Cryptococcus neoformans H99 ATCC […] broth microdilution assay; type: functional; settings: var. grubii H99 ATCC 208821; summary of the method: as §2
[7] = system: Acinetobacter baumannii; assay: Antibacterial activity against Acinetobacter baumannii ATCC 19606 by broth microdilution assay; type: functional; settings: ATCC 19606 = CIP 70.34 = JCM 6841; summary of the method: as §2
[8] = system: Trypanosoma brucei brucei; assay: Antiparasitic activity against bloodstream form of Trypanosoma brucei brucei strain 427 after 48 hrs by resazurin dye-based assay; type: functional, organism-based; settings: strain 427, 48 h
[9] = system: Mycobacterium tuberculosis; assay: Antibacterial activity against non-replicating Mycobacterium tuberculosis H37Rv after 5 days under hypoxic condition by resazurin dye-based fluorescence assay; type: functional; settings: 120 h
Summary of the method: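 Same H37Rv inoculum (OD600 0.001, ~2 x 10^4 CFU/mL) in 7H9S with serially diluted compound. Plates held 5 days at 0.1% oxygen, then resazurin plus Tween-80 added.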

[10] = Metabolic stability in human liver microsomes assessed as parent compound remaining at 3 uM after 2 hrs by LC-MS/MS analysis
[11] = Metabolic stability in CD-1 mouse liver microsomes assessed as parent compound remaining at 3 uM after 2 hrs by LC-MS/MS analysis
[12] = system: Candida albicans; assay: Antifungal activity against Candida albicans ATCC 90028 by broth microdilution assay; type: functional; summary of the method: as §2
[13] = Metabolic stability in CD-1 mouse plasma assessed as parent compound remaining at 3 uM after 2 hrs by LC-MS/MS analysis
[14] = system: Clostridioides difficile; assay: Antibacterial activity against Clostridium difficile 630 ATCC BAA-1382 by broth microdilution assay; type: functional; summary of the method: as §2
[15] = system: Giardia intestinalis; assay: Antiparasitic activity against Giardia lamblia WB trophozoites after 24 to 48 hrs by CellTiter-Glo luminescent cell viability assay; settings: Giardia duodenalis
[16] = system: Staphylococcus aureus; assay: Antibacterial activity against methicillin-resistant Staphylococcus aureus ATCC […] by broth microdilution assay; type: functional
[17] = system: Escherichia coli; assay: Antibacterial activity against Escherichia coli ATCC 25922 by broth microdilution assay; type: functional; summary of the method: as §2
[18] = system: Mycobacterium tuberculosis; assay: Antibacterial activity against Mycobacterium tuberculosis H37Rv after 5 days under normoxic condition by resazurin dye-based fluorescence assay; type: functional, organism-based
Summary of the method: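 H37Rv grown in 7H9/ADC/glycerol/Tyloxapol to mid-exponential phase, diluted to OD600 0.001 (~2 x 10^4 CFU/mL) in 7H9S with serially diluted compound. Incubated 5 days at 37 °C, then resazurin and Tween-80 added. Fluorescence (ex 530/em 590 nm) read after 24 h, normalised to no-drug and no-bacteria wells.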

[19] = system: Pseudomonas aeruginosa; assay: Antibacterial activity against Pseudomonas aeruginosa ATCC 27853 by broth microdilution assay; type: functional; summary of the method: as §2
[20] = system: HepG2; assay: Cytotoxicity against human HepG2 cells after 24 hrs by resazurin dye-based fluorescence assay; type: cell-based; settings: hepg2, 24 h; summary of the method: as §3
[21] = Apparent permeability across basolateral to apical side in human Caco2 cells assessed as mean drug recovery at 2 uM after 2 hrs by lucifer yellow dye-based LC-MS/MS analysis; settings: Caco-2
[22] = Apparent permeability across apical to basolateral side in human Caco2 cells assessed as mean drug recovery at 2 uM after 2 hrs by lucifer yellow dye-based LC-MS/MS analysis; settings: caco-2, 2 h
[23] = system: Giardia intestinalis; assay: Antiparasitic activity against Giardia lamblia WB trophozoites assessed as inhibition of parasitic growth at 50 uM after 24 to 48 hrs by CellTiter-Glo luminescent cell viability assay relative to control; type: functional; settings: Giardia duodenalis, read-out: GI; summary of the method: as §1
[24] = system: Trypanosoma brucei brucei; assay: Antiparasitic activity against bloodstream form of Trypanosoma brucei brucei strain 427 assessed as inhibition of parasitic growth at 40 uM after 48 hrs by resazurin dye-based assay relative to control; type: functional; settings: strain 427, 48 h, read-out: GI
[25] = system: Entamoeba histolytica; assay: Antiparasitic activity against Entamoeba histolytica HM-1:IMSS trophozoites assessed as inhibition of parasitic growth at 50 uM after 24 to 48 hrs by CellTiter-Glo luminescent cell viability assay relative to control; type: functional; settings: read-out: GI; summary of the method: as §1
[26] = buffer, 24 h, 200 µM
[27] = physchem; settings: PBS, pH 7.4
[28] = buffer, pH 7.4, 24 h, 200 µM
[29] = physchem; settings: water
[30] = Apparent permeability across apical to basolateral side in human Caco2 cells at 2 uM after 2 hrs by lucifer yellow dye-based LC-MS/MS analysis; settings: caco-2, 2 h
[31] = Apparent permeability across basolateral to apical side in human Caco2 cells at 2 uM after 2 hrs by lucifer yellow dye-based LC-MS/MS analysis; settings: caco-2, 2 h

O=c1c2nc([N+](=O)[O-])cn2ccn1Cc1ccc(F)cc1
IC50 ([1]; read-out: IC50): > 50 µM
MIC [2]: > 32 mg/L
Stability [3]: 98%
PPB [4]: 82%
CC50 [5]: > 100 µM
MIC [6]: > 32 mg/L
MIC [7]: > 32 mg/L
IC50 ([8]; read-out: IC50): 2.9 µM
IC50 ([8]; read-out: pIC50 (converted)): 3.16 µM
MIC [9]: 2 mg/L (≈ 6.94 µM)
Stability [10]: 99%
Stability [11]: > 99%
MIC [12]: > 32 mg/L
Stability [13]: > 99%
MIC [14]: > 64 mg/L
IC50 [15]: 6.4 µM
IC50 ([15]; read-out: pIC50 (converted)): 6.31 µM
MIC [16]: > 32 mg/L
MIC [17]: > 32 mg/L
MIC [18]: 1 mg/L (≈ 3.47 µM)
MIC [19]: > 32 mg/L
CC50 [20]: > 100 µM

C[C@H]1O[C@@H](O[C@H]2[C@@H](O)C[C@H](O[C@H]3[C@@H](O)C[C@H](O[C@H]4CC[C@@]5(C)[C@H](CC[C@@H]6[C@@H]5C[C@@H](O)[C@]5(C)[C@@H](C7=CC(=O)OC7)CC[C@]65O)C4)O[C@@H]3C)O[C@@H]2C)C[C@H](O)[C@@H]1O [DIGOXIN]
recovery at 2 h, 2 µM [21]: 88%
Drug recovery [22]: < 72%

Cc1cn2cc([N+](=O)[O-])nc2c(OCCO)n1
IC50 ([1]; read-out: IC50): > 50 µM
IC50 ([1]; read-out: pIC50 (converted)): > 50.1 µM
inhibition of growth at 50 µM [23]: 80%
inhibition of growth at 40 µM [24]: 56%
MIC [9]: > 32 mg/L

CC(=O)OCCn1c(C)cn2cc([N+](=O)[O-])nc2c1=O
inhibition of growth at 50 µM [25]: 41%
log(Kinetic_solubility) [26]: > -4
IC50 ([8]; read-out: IC50): 0.65 µM
IC50 ([8]; read-out: pIC50 (converted)): 0.631 µM
MIC [9]: > 32 mg/L
IC50 [15]: 50 µM
IC50 ([15]; read-out: pIC50 (converted)): 50.1 µM
MIC [18]: >32 mg/L
solubility kinetic at 24 h, 200 µM [27]: 100 to 200 µM (≈ 28 to 56 µg/mL)
log(Kinetic_solubility) [28]: > -4
solubility kinetic at 24 h, 200 µM [29]: 100 to 200 µM (≈ 28 to 56 µg/mL)

O=[N+]([O-])c1cn2c(n1)OC[C@@H](OCc1ccc(OC(F)(F)F)cc1)C2 [PRETOMANID]
recovery at 2 h, 2 µM [21]: 101%
Papp [30]: 290 nm/s
Papp [31]: 220 nm/s
Drug recovery [22]: 81%

O=c1c2nc([N+](=O)[O-])cn2ccn1Cc1cccc(OC(F)(F)F)c1
Stability [3]: > 99%
Stability [10]: > 99%
Stability [11]: > 99%
Stability [13]: 97%
recovery at 2 h, 2 µM [21]: 99%
Papp [30]: 240 nm/s
Papp [31]: 240 nm/s
MIC [14]: > 64 mg/L
Drug recovery [22]: 88%

Cc1ccc(Cn2c(C)c(C)n3cc([N+](=O)[O-])nc3c2=O)cc1
IC50 ([1]; read-out: IC50): 33 µM
IC50 ([1]; read-out: pIC50 (converted)): 31.6 µM
log(Kinetic_solubility) [26]: < -5
IC50 ([8]; read-out: IC50): 0.25 µM
IC50 ([8]; read-out: pIC50 (converted)): 0.251 µM
MIC [9]: 4 mg/L (≈ 12.8 µM)
IC50 [15]: 5.2 µM
IC50 ([15]; read-out: pIC50 (converted)): 5.01 µM
MIC [18]: 2 mg/L (≈ 6.4 µM)
solubility kinetic at 24 h, 200 µM [27]: < 10 µM
log(Kinetic_solubility) [28]: < -5

CC(=O)OCCOc1nc(C)cn2cc([N+](=O)[O-])nc12
inhibition of growth at 50 µM [25]: 42%
IC50 ([8]; read-out: IC50): > 40 µM
IC50 ([8]; read-out: pIC50 (converted)): > 39.8 µM
MIC [9]: > 32 mg/L
IC50 [15]: 21 µM
IC50 ([15]; read-out: pIC50 (converted)): 20 µM
